The values that follow come from ChEMBL document CHEMBL4145462, “Nitrogen-containing ecdysteroid derivatives vs. multi-drug resistance in cancer: Preparation and antitumor activity of oximes, oxime ethers and a lactam” (Eur J Med Chem, 2018).

Each structure is given as a SMILES string.

A short description of the first assay: Synergistic cytotoxicity against mouse L5178 cells expressing human ABCB1 assessed as combination index at ED50 using 7.5:1 test compound to doxorubicin ratio after 48 hrs by MTT-based checkerboard microplate method. In kind it is functional. Put shortly: (§1)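 Checkerboard microplate combinations of compound with doxorubicin at constant molar ratios. 5 × 10^4 cells/well in McCoy's 5A, 48 h at 37°C, 5% CO2. MTT added to 0.5 mg/mL final for 4 h, SDS/HCl overnight, OD read at 540 and 630 nm. Combination indices derived per ratio for 50%, 75% and 90% growth inhibition by median-effect analysis.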
As for `CO/N=C1\C=C2[C@H](CC[C@]3(C)[C@@H]([C@@]4(C)OC(C)(C)O[C@@H]4CCC(C)(C)O)CC[C@@]23O)[C@@]2(C)C[C@@H]3OC(C)(C)O[C@@H]3C[C@@H]12`, the CI stood at 0.19.

A further assay is described as follows: Synergistic cytotoxicity against mouse L5178 cells expressing human ABCB1 assessed as combination index at ED75 using 7.5:1 test compound to doxorubicin ratio after 48 hrs by MTT-based checkerboard microplate method. Format: functional. Put shortly:
as §1
Consider `CO/N=C1\C=C2[C@H](CC[C@]3(C)[C@@H]([C@@]4(C)OC(C)(C)O[C@@H]4CCC(C)(C)O)CC[C@@]23O)[C@@]2(C)C[C@@H]3OC(C)(C)O[C@@H]3C[C@@H]12`, for which the CI was 0.17.

A further assay is described as follows: Synergistic cytotoxicity against mouse L5178 cells expressing human ABCB1 assessed as combination index at ED90 using 7.5:1 test compound to doxorubicin ratio after 48 hrs by MTT-based checkerboard microplate method. Format: functional. The method, boiled down: as §1
On to `CO/N=C1\C=C2[C@H](CC[C@]3(C)[C@@H]([C@@]4(C)OC(C)(C)O[C@@H]4CCC(C)(C)O)CC[C@@]23O)[C@@]2(C)C[C@@H]3OC(C)(C)O[C@@H]3C[C@@H]12`, for which the CI was determined as 0.16.

A short description of the next assay: Synergistic cytotoxicity against mouse L5178 cells assessed as combination index at ED50 using 37.5:1 test compound to doxorubicin ratio after 48 hrs by MTT-based checkerboard microplate method. In kind it is functional. Put shortly:
as §1
For the compound `CO/N=C1\C=C2[C@H](CC[C@]3(C)[C@@H]([C@@]4(C)OC(C)(C)O[C@@H]4CCC(C)(C)O)CC[C@@]23O)[C@@]2(C)C[C@@H]3OC(C)(C)O[C@@H]3C[C@@H]12`, the CI is reported as 1.19.

Another assay is described as follows: Synergistic cytotoxicity against mouse L5178 cells assessed as combination index at ED75 using 37.5:1 test compound to doxorubicin ratio after 48 hrs by MTT-based checkerboard microplate method. Format: functional. Put shortly: as §1
For `CO/N=C1\C=C2[C@H](CC[C@]3(C)[C@@H]([C@@]4(C)OC(C)(C)O[C@@H]4CCC(C)(C)O)CC[C@@]23O)[C@@]2(C)C[C@@H]3OC(C)(C)O[C@@H]3C[C@@H]12`, the CI amounted to 1.14.

The next assay can be described thus: Synergistic cytotoxicity against mouse L5178 cells assessed as combination index at ED90 using 37.5:1 test compound to doxorubicin ratio after 48 hrs by MTT-based checkerboard microplate method. In kind it is functional. Put shortly: as §1
Take `CO/N=C1\C=C2[C@H](CC[C@]3(C)[C@@H]([C@@]4(C)OC(C)(C)O[C@@H]4CCC(C)(C)O)CC[C@@]23O)[C@@]2(C)C[C@@H]3OC(C)(C)O[C@@H]3C[C@@H]12`: the CI is 1.13.

Another assay can be described thus: Synergistic cytotoxicity against mouse L5178 cells assessed as combination index at ED50 using 75:1 test compound to doxorubicin ratio after 48 hrs by MTT-based checkerboard microplate method. Format: functional. Put shortly:
as §1
As for `CO/N=C1\C=C2[C@H](CC[C@]3(C)[C@@H]([C@@]4(C)OC(C)(C)O[C@@H]4CCC(C)(C)O)CC[C@@]23O)[C@@]2(C)C[C@@H]3OC(C)(C)O[C@@H]3C[C@@H]12`, the CI came out at 0.99.

A short description of the next assay: Synergistic cytotoxicity against mouse L5178 cells assessed as combination index at ED75 using 75:1 test compound to doxorubicin ratio after 48 hrs by MTT-based checkerboard microplate method. Format: functional. The method, boiled down: as §1
Take `CO/N=C1\C=C2[C@H](CC[C@]3(C)[C@@H]([C@@]4(C)OC(C)(C)O[C@@H]4CCC(C)(C)O)CC[C@@]23O)[C@@]2(C)C[C@@H]3OC(C)(C)O[C@@H]3C[C@@H]12`: the CI stood at 1.06.

The nature of a further assay: Synergistic cytotoxicity against mouse L5178 cells assessed as combination index at ED90 using 75:1 test compound to doxorubicin ratio after 48 hrs by MTT-based checkerboard microplate method. In kind it is functional. Put shortly:
as §1
As to `CO/N=C1\C=C2[C@H](CC[C@]3(C)[C@@H]([C@@]4(C)OC(C)(C)O[C@@H]4CCC(C)(C)O)CC[C@@]23O)[C@@]2(C)C[C@@H]3OC(C)(C)O[C@@H]3C[C@@H]12`, the CI turned out to be 1.19.

A short description of a further assay: Synergistic cytotoxicity against mouse L5178 cells expressing human ABCB1 assessed as combination index at ED50 using 60:1 test compound to doxorubicin ratio after 48 hrs by MTT-based checkerboard microplate method. Format: functional. Put shortly:
as §1
As to `CO/N=C1\C=C2[C@H](CC[C@]3(C)[C@@H]([C@@]4(C)OC(C)(C)O[C@@H]4CCC(C)(C)O)CC[C@@]23O)[C@@]2(C)C[C@@H]3OC(C)(C)O[C@@H]3C[C@@H]12`, the CI was 0.29.

A further assay in a line: Synergistic cytotoxicity against mouse L5178 cells expressing human ABCB1 assessed as combination index at ED75 using 60:1 test compound to doxorubicin ratio after 48 hrs by MTT-based checkerboard microplate method. In kind it is functional. The method, boiled down:
as §1
For `CO/N=C1\C=C2[C@H](CC[C@]3(C)[C@@H]([C@@]4(C)OC(C)(C)O[C@@H]4CCC(C)(C)O)CC[C@@]23O)[C@@]2(C)C[C@@H]3OC(C)(C)O[C@@H]3C[C@@H]12`, the CI was 0.39.

Another assay can be described thus: Synergistic cytotoxicity against mouse L5178 cells expressing human ABCB1 assessed as combination index at ED90 using 60:1 test compound to doxorubicin ratio after 48 hrs by MTT-based checkerboard microplate method. Format: functional. The method, boiled down:
as §1
For `CO/N=C1\C=C2[C@H](CC[C@]3(C)[C@@H]([C@@]4(C)OC(C)(C)O[C@@H]4CCC(C)(C)O)CC[C@@]23O)[C@@]2(C)C[C@@H]3OC(C)(C)O[C@@H]3C[C@@H]12`, the CI is listed as 0.52.

A further assay is described as follows: Synergistic cytotoxicity against mouse L5178 cells assessed as combination index at ED50 using 300:1 test compound to doxorubicin ratio after 48 hrs by MTT-based checkerboard microplate method. Format: functional. Put shortly:
as §1
Consider `CO/N=C1\C=C2[C@H](CC[C@]3(C)[C@@H]([C@@]4(C)OC(C)(C)O[C@@H]4CCC(C)(C)O)CC[C@@]23O)[C@@]2(C)C[C@@H]3OC(C)(C)O[C@@H]3C[C@@H]12`, for which the CI came to 0.82.

The next assay in a line: Synergistic cytotoxicity against mouse L5178 cells assessed as combination index at ED75 using 300:1 test compound to doxorubicin ratio after 48 hrs by MTT-based checkerboard microplate method. Format: functional. Put shortly:
as §1
`CO/N=C1\C=C2[C@H](CC[C@]3(C)[C@@H]([C@@]4(C)OC(C)(C)O[C@@H]4CCC(C)(C)O)CC[C@@]23O)[C@@]2(C)C[C@@H]3OC(C)(C)O[C@@H]3C[C@@H]12`: the CI stood at 0.8.

A further assay can be described thus: Synergistic cytotoxicity against mouse L5178 cells assessed as combination index at ED90 using 300:1 test compound to doxorubicin ratio after 48 hrs by MTT-based checkerboard microplate method. In kind it is functional. The method, boiled down:
as §1
On to `CO/N=C1\C=C2[C@H](CC[C@]3(C)[C@@H]([C@@]4(C)OC(C)(C)O[C@@H]4CCC(C)(C)O)CC[C@@]23O)[C@@]2(C)C[C@@H]3OC(C)(C)O[C@@H]3C[C@@H]12`, for which the CI was determined as 0.83.

The next assay is described as follows: Synergistic cytotoxicity against mouse L5178 cells assessed as combination index at ED50 using 600:1 test compound to doxorubicin ratio after 48 hrs by MTT-based checkerboard microplate method. Format: functional. The method, boiled down:
as §1
Turning to `CO/N=C1\C=C2[C@H](CC[C@]3(C)[C@@H]([C@@]4(C)OC(C)(C)O[C@@H]4CCC(C)(C)O)CC[C@@]23O)[C@@]2(C)C[C@@H]3OC(C)(C)O[C@@H]3C[C@@H]12`, the CI is recorded as 0.93.

The nature of another assay: Synergistic cytotoxicity against mouse L5178 cells assessed as combination index at ED75 using 600:1 test compound to doxorubicin ratio after 48 hrs by MTT-based checkerboard microplate method. In kind it is functional. The method, boiled down:
as §1
With `CO/N=C1\C=C2[C@H](CC[C@]3(C)[C@@H]([C@@]4(C)OC(C)(C)O[C@@H]4CCC(C)(C)O)CC[C@@]23O)[C@@]2(C)C[C@@H]3OC(C)(C)O[C@@H]3C[C@@H]12`, the CI is recorded as 0.9.

The nature of another assay: Synergistic cytotoxicity against mouse L5178 cells assessed as combination index at ED90 using 600:1 test compound to doxorubicin ratio after 48 hrs by MTT-based checkerboard microplate method. In kind it is functional. The method, boiled down:
as §1
Regarding `CO/N=C1\C=C2[C@H](CC[C@]3(C)[C@@H]([C@@]4(C)OC(C)(C)O[C@@H]4CCC(C)(C)O)CC[C@@]23O)[C@@]2(C)C[C@@H]3OC(C)(C)O[C@@H]3C[C@@H]12`, the CI came to 0.91.
